From ChEMBL document CHEMBL1132243, “Structure-activity relationships of L-dioxolane uracil nucleosides as anti-Epstein Barr virus agents” (J Med Chem, 1999) come the findings set out here.

For data set [1], the system named is Human gammaherpesvirus 4. As to the kind of experiment: (§1) Effective concentration of compound against Epstein Barr virus was determined. The class given is functional, organism-based. The method in brief:
(§2)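 Log-phase H1 cells seeded at 2 × 10^5 cells/well, exposed to a range of concentrations at 37 °C for 5 days. EBV DNA was measured by slot blot of freeze-thaw lysates in 10 mM Tris-HCl pH 7.5 with RNase A (50 μg/mL final, 55 °C, 2 h), probed with EBV EcoRI fragment, then reprobed with Alu. The EBV/Alu ratio was compared with untreated cells.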

The nature of data set [2]: Selective Index from ID50 to that of EC90.
Data set [3] in a line: Cytotoxicity on human P3HR1 derived H1 cells. The conditions noted are these: read-out: ID50 (the source's name). The class given is functional. The method in brief:
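H1 cells seeded at 2 × 10^5 cells/well with various compound concentrations for 3 days, then counted. ID50 is the dose giving a 50% drop in cell number versus the untreated control. Medium was RPMI 1640 with 10% dialyzed FBS, 37 °C, 5% CO2.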

Data set [4] relates to Human gammaherpesvirus 4. The data set is described as §1. The class given is functional. A digest of the protocol:
as §2

A short description of data set [5]: Toxicity of compound was determined as decrease in mt-DNAcontent in human P3HR1 derived H1 cells. The class given is cell-based. The method in brief: (§3)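 H1 cells (high-yield EBV producers derived from P3HR1), kept in log growth for 2 days, seeded at 2 × 10^5 cells/well with or without compound at various concentrations, 37 °C for 5 days. Lysed by freeze-thaw, RNase A treated, slot-blotted, then hybridized with a mitochondrial DNA probe after the Alu probe was stripped. mtDNA content compared with untreated cells.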

A short description of data set [6]: Selective Index (ID50/EC90).
A short description of data set [7]: Compound was tested for cytotoxicity against mt-DNA. A digest of the protocol:
as §3

For orientation: EC50 means the concentration needed to bring the measured effect to its halfway point. High values mean a less potent agent, low ones a more potent agent. Consider `O=c1ccn([C@H]2CO[C@@H](CO)O2)c(=O)[nH]1`, for which the EC50 in data set [1] (human gammaherpesvirus 4) was over 50 µM.
The molecule `O=c1[nH]c(=O)n(C2COC(CO)O2)cc1I` (stereo in doubt; 17) [listing 1 of 2 here] yielded a Selectivity index in data set [2] of over 6250.
Consider `Nc1nc2c(ncn2COC(CO)CO)c(=O)[nH]1` [GANCICLOVIR], for which a half-maximal response in data set [1] (human gammaherpesvirus 4) (EC50) required 5 µM. Further, the IC50 in data set [3] (Homo sapiens, H1) came out at 75 µM.
Broadly, the EC90 is the point of the concentration-response curve where the effect stands at 90%. The molecule `O=c1[nH]c(=O)n(C2COC(CO)O2)cc1Cl` (stereo not given) registered a Selectivity index in data set [2] of over 72. The molecule further returned a concentration giving a half-maximal response (EC50) in data set [1] (human gammaherpesvirus 4) of 0.6 µM. In data set [4], this molecule had an EC90 of 1.37 µM. The same molecule gave a Toxicity in data set [5] of over 50 µM. The IC50 in data set [3] (Homo sapiens, H1) is over 100 µM.
In data set [1] (human gammaherpesvirus 4), `O=c1[nH]c(=O)n([C@H]2CO[C@@H](CO)O2)cc1F` showed an EC50 of 50 µM. The molecule further returned a Toxicity in data set [5] of over 50 µM. Moreover, the IC50 in data set [3] (Homo sapiens, H1) is over 100 µM.
The molecule `O=c1[nH]c(=O)n(C2COC(CO)O2)cc1C(F)(F)F` (stereo not given) had a half-maximal effective concentration (EC50) in data set [1] (human gammaherpesvirus 4) of 4 µM. Besides, the IC50 in data set [3] (Homo sapiens, H1) is over 100 µM.
Regarding `O=c1[nH]c(=O)n(C2COC(CO)O2)cc1I` (stereo in doubt), the concentration for a half-maximal effect (EC50) in data set [1] was found to be 7.6 µM. Moreover, in data set [3], the IC50 turned out to be 18 µM.
`O=c1[nH]c(=O)n([C@H]2CO[C@@H](CO)O2)cc1Br`: the Selectivity index in data set [6] was over 2080. Further, the Toxicity in data set [7] was over 50 µM. Besides, the 50% effective concentration (EC50) in data set [1] (human gammaherpesvirus 4) amounted to 0.19 µM. Also, the EC90 in data set [4] turned out to be 0.48 µM. The IC50 in data set [3] (Homo sapiens, H1) is over 1000 µM.
As for `O=c1[nH]c(=O)n(C2COC(CO)O2)cc1I` (stereo in doubt; 17) [listing 2 of 2 here], in data set [1], it took 0.033 µM to reach a half-maximal effect (EC50). Moreover, the 90% effect level in data set [4] (EC90) was put at 0.16 µM. The same molecule returned a Toxicity in data set [5] of over 50 µM. Also, the IC50 in data set [3] was over 1000 µM.
